Assay outcomes as filed in PubChem.
Only some compounds are listed: those with a hit (about 4.3% of all), similar ones and a draw of the others.
APP 5'UTR act: activators of APP 5'UTR luciferase reporter, primary screen, SH-SY5Y cells; SH-SY5Y APP 5'UTR luciferase reporter, luminescence; zero percent = DMSO vehicle wells; activation, % at 2 µM; actives 1% (n = 190,000); AID 1276, 2008;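 active means activation above a set limit, based on mean plus 3 SD of controls, cut at about 140% in these data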
FLuc inhib CS: firefly luciferase enzyme inhibitors, primary screen, artefact control for luciferase-based inhibitor screens, biochemical, luminescence, ATPLite; 10 min; inhibition, % at 10 µM; actives 1.5% (n = 200,000); Luciferin 4-monooxygenase (Photinus pyralis), P08659;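 active means inhibition above about 50% when tested at 10 µM, limit read from the data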
Target sequence (P08659 whole entry, looked up): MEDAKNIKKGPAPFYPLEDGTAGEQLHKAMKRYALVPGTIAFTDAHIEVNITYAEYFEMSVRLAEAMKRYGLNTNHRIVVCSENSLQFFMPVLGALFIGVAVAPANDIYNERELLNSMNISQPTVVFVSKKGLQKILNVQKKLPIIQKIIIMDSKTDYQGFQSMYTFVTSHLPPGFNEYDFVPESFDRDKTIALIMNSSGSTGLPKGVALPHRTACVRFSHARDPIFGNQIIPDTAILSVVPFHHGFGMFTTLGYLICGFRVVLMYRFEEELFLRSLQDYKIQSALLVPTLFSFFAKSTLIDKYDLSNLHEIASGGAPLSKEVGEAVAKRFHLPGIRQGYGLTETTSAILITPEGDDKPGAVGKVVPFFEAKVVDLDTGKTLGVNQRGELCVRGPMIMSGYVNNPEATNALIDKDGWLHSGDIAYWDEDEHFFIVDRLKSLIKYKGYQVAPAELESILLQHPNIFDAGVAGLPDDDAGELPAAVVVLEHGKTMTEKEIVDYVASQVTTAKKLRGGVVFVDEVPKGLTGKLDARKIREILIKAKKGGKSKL
NF-kB neuron act: activators of NF-kB expression in neurons, primary screen, cell-based, HTS; AID 1239, 2008; human neuronal cells, NF-kB reporter expression; active compounds read high; fold change at 12.5 µM; actives 1.6% (n = 190,000); in the data active means fold change above about 3.3
FLuc act counter: FLuc activators, initial screening, artefact control for FLuc-dependent activation tests, biochemical, ATPlite luminescence. Luciferin 4-monooxygenase (Photinus pyralis), P08659. ATPlite luciferase biochemical, 10 min; 0 = ATP-free wells, 1 = DMSO control. activation factor at 10 µM. 200,000 tested, under 10 active. AID 1027, 2008;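 active means luciferase activation factor, scaled between plate controls, of at least 2 with compound at 10 µM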
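Material: Luciferase/luciferin reagent mix; Doses: test compounds dosed from 2 mM stocks in 100% DMSO; Schedule: 10 min incubation after luciferase reagent addition, room temperature; Measured by: luminescence from luciferase reaction; Read-out: luminescence gain marking luciferase activators.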
STAT1 activator: STAT1 signaling activators, primary screen, cell-based, HTS, luciferase reporter; NIH 3T3 STAT1-luciferase reporter, IFN-gamma, luminescence; 100% = IFN-gamma alone, no compound; activation (% of control), % at 5.5 µM; actives 2.6% (n = 200,000); AID 932, 2007;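 active means activation above the screen-wide mean activation plus 3 SD, cut at about 130% in these data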
sdo1 growth: growth rescue of sdo1-depleted yeast, primary screen, S. cerevisiae, bone marrow failure model | S. cerevisiae sdo1-depleted JHY4D growth rescue, OD600 30 h; active compounds read high; pdr5 snq2 efflux-pump mutant strain | z-score at 10 µM | actives 0.21% (n = 140,000) | AID 817, 2007;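 active means z-score above 3 at both the 24 hr and the 30 hr optical density reads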
STAT1 act conf: STAT1 signaling activators, confirmation, cell-based, HTS, luciferase reporter | shares compounds with STAT1 activator | NIH 3T3 STAT1-luciferase reporter, IFN-gamma potentiation, luminescence; 100% = IFN-gamma EC80 alone, no compound | activation (% of control), % at 5.7 µM | actives 97% (n = 1,200);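 active means activation above a set limit carried over from the earlier primary STAT1 screen, cut at about 140% in these data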
NFkB act STAT1ct: NF-kB reporter activators, TNF-alpha stimulated, counter-screen for STAT1 activator project, cell-based, HEK293T, luciferase luminescence; 100% = TNF-alpha with vehicle only; actives 43% (n = 1,200); shares compounds with STAT1 activator; activation (% of control), % at 5.7 µM;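 active means activation above the mean of solvent-only control wells plus 3 SD, set per campaign, cut at about 130% in these data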;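 further: TNF-alpha given at a submaximal dose yielding about 80% of full reporter signal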
STAT3 act STAT1c: STAT3 reporter activation by STAT1 hits, confirmation, counter-screen for STAT1 activator project, U3A cells, luciferase, luminescence. shares compounds with STAT1 activator. IL-6; cells lack STAT1; 100 = IL-6 alone, no compound effect. activation (% of control), % at 5.7 µM. actives 46% (n = 1,200). AID 1316, 2008;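 active means activation above the solvent-only control well mean plus 3 SD, set per plate batch, cut at about 110% in these data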;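 further: higher means more STAT3 reporter activation so hits are non-selective activators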
A number is an active result; – = inactive; · = no result shown.

SMILES	APP 5'UTR act	FLuc inhib CS	NF-kB neuron act	FLuc act counter	STAT1 activator	sdo1 growth	STAT1 act conf	NFkB act STAT1ct	STAT3 act STAT1c
C1CCC(C(CC2CCCCN2)C2CCCCC2)CC1 (configuration not stated)	–	–	–	–	–	–	·	·	·
CCc1ccc(NC(=O)C(=S)NC2CCCCC2)cc1	–	–	–	–	160.2	·	200.1	144.2	113.4
O=C(Nc1nc(-c2ccc3c(c2)OCCO3)cs1)c1ccc(S(=O)(=O)N2CCCCC2)cc1	–	–	–	–	–	–	·	·	·
N/C(=N\OC(=O)CCC1CCCC1)c1ccncc1	–	–	–	–	–	·	·	·	·
O=C1CC(/C=C/c2ccc(Cl)cc2)=Nc2ccccc2N1	–	–	3.65	–	176.9	·	198.4	145.4	120.4
O=c1[nH]c2ccccc2nc1/C=C/c1ccccc1	–	60.3	–	–	161.6	·	188.3	–	121.3
